According to PMC9233146 (Cell chemical biology, 2022):

Columns and labels:
HRECs [1] = test: Scratch wound migration assay; type: cell-based, human; conditions: 8 hour treatment, dose dependent
In short: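 HRECs were grown to confluence in 96-well plates at 37°C, scratched down the well centre with a pipette tip, and treated with test compound. Brightfield images were taken at 8 h. Cells migrating into the scratch were counted manually in six images per treatment and normalised to DMSO. Replicate runs were live-imaged. n=4 technical.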

HRECs [2] = test: Matrigel-based tube formation assay; type: cell-based, human; conditions: 8 hour treatment, qualitative
In short: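 Matrigel was solidified 20 min at 37°C. HRECs were added at 15,000/well in EGM-2 and dosed with test compound in DMSO. Tubes were watched by brightfield every 2 h and imaged at 8 h. Total tubule length from six images per treatment was normalised to DMSO controls. n=6 technical.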

recombinant FECH [3] = target: T1, recombinant FECH (Homo sapiens, UniProt P22830); test: FECH enzymatic activity assay; type: biochemical; conditions: for inhibitory activity against recombinant FECH: qualitative
T1 sequence (P22830 55-423): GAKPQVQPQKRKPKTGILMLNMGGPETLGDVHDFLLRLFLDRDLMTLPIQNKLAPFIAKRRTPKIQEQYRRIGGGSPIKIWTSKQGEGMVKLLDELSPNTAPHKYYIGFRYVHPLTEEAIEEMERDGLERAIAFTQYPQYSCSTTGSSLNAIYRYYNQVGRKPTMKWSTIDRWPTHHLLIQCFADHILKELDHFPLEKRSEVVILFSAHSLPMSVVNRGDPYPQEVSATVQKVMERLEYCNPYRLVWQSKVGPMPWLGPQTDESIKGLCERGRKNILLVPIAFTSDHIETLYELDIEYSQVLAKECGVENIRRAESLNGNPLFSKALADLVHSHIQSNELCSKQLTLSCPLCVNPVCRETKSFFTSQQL

HRECs [4] = test: In vitro apoptosis assays; type: cell-based, human; conditions: 16 hour treatment, 10, 30 and 100 μM
In short: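 HRECs on coated chamber slides, 70% confluent, were treated 16 h with vehicle, test compound (10, 30, 100 μM), or positive controls (1 μM staurosporine for caspase, 10 μM DNase I for TUNEL). After 4% PFA fixation: Triton permeabilisation, anti-cleaved caspase-3 (1:200, overnight, 4°C), fluorescent secondary and Hoechst; or a Click-iT TUNEL kit. Stained cells were counted as % of nuclei in three 40x fields. Three biological repeats.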

[5] = test system: iCEC2 choroidal endothelial cells; test: iCEC2 proliferation assay; type: cell-based, human; conditions: 48 hour treatment
[6] = test system: FECH activity in HRECs (PPIX accumulation); test: Protoporphyrin IX buildup assay; type: cell-based, human; conditions: highest dose, co-treated with 5-ALA, 3 hour treatment, vs. DMSO
ARPE19 cells [7] = test: ARPE19 proliferation assay; type: cell-based, human; conditions: 48 hour treatment
[8] = test system: COXIV subunit I expression in HRECs; test: Immunoblot for hemoprotein COXIV subunit I; type: cell-based, human; conditions: 16 hours, dose dependent (10, 30 or 100 μM)
In short: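 HRECs were treated 16 h with test compound (10, 30 or 100 μM), a reference FECH inhibitor (10 μM) or DMSO. Arms were: 6 h pretreatment with 100 μM succinylacetone or water, or after treatment, medium replaced by EBM-2 with 0.2% serum and 10 μM hemin. Lysate protein (40 μg) was run on 12% SDS-PAGE and PVDF, probed with anti-COX4I1 (1:1000) and β-actin (1:2000). n=3 biological.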

[9] = test system: Human Retinal Endothelial Cell (HREC); test: HREC proliferation assay; type: cell-based; conditions: 48 hour treatment, qualitative
recombinant FECH [10] = target: T1, recombinant FECH; test: 4e-FECH enzyme kinetic analysis; type: biochemical; conditions: vs. substrate mesoporphyrin IX; Vmax consistent, KM increased
PPIX and heme in HRECs = test: Porphyrin and heme analysis; type: cell-based, human; conditions: 30 μM 4e ± 1 mM 5-ALA
In short: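 HRECs were grown to 80% confluence and serum-starved overnight. Cells received DMSO or 30 μM test compound for 1 h, then 1 mM 5-ALA or water for a further 2 h. They were pelleted in cold PBS and frozen. Heme and porphyrins were quantified by a core facility following its posted protocols. n=3.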

[11] = test system: choroidal neovascularization
[12] = target: dopamine D2 receptor DRD2S (Homo sapiens, UniProt P14416); test: SafetyScan off-target analysis, DRD2S; type: cell-based
HRECs [13] = conditions: ref Basavarajappa et al., 2017; cited from earlier work
HRECs [14] = conditions: ref Basavarajappa et al., 2017; cited from earlier work; remark: listed apart in the source
[15] = test system: Human Retinal Endothelial Cell (HREC); conditions: HRECs; ref Basavarajappa et al., 2017; cited from earlier work
ARPE19 cells [16] = conditions: ref Basavarajappa et al., 2017; cited from earlier work
[17] = recombinant FECH activity assay

dopamine D2 receptor DRD2S, sequence (P14416 1-414 isoform P14416-2): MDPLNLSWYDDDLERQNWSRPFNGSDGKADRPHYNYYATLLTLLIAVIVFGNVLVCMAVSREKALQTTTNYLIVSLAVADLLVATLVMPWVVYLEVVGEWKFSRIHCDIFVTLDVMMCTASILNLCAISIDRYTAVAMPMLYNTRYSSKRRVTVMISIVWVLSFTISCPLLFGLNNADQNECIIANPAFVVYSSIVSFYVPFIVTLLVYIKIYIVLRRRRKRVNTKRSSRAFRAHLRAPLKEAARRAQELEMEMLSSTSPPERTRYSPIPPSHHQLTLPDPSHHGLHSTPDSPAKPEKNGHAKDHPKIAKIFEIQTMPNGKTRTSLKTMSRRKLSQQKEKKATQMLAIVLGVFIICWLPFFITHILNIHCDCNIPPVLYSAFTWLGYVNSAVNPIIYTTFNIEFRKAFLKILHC

CC(C)(C)c1ccc(-c2nc3[nH]c(CNc4ccc5ccccc5n4)cc(=O)n3n2)cc1 [4e, 2-(4-(tert-Butyl)phenyl)-5-((quinolin-2-ylamino)methyl)-[1,2,4]triazolo[1,5-a]pyrimidin-7(4H)-one]
HREC migration (HRECs [1]): blocked the migration ability | HREC tube formation (HRECs [2]): blocked tube formation of HRECs | inhibitory activity against recombinant FECH (recombinant FECH [3]): showed inhibitory activity | IC50 value (range in words) (recombinant FECH [3]; [17]): high nanomolar range | apoptosis in HRECs (cleaved caspase-3, TUNEL) (HRECs [4]): did not lead to apoptosis | proliferation of iCEC2 cells [5]: more potent than NMPP | PPIX accumulation in HRECs [6]: statistically significant PPIX accumulation | antiproliferative effect on ARPE19 cells (ARPE19 cells [7]): did not have a substantial antiproliferative effect | COXIV subunit I levels in HRECs [8]: decreased COXIV levels | HREC proliferation (antiproliferative effect) [9]: anti-proliferative | mode of inhibition (recombinant FECH [10]): competitive inhibition | PPIX level in HRECs (PPIX and heme in HRECs): buildup of FECH substrate PPIX | heme level in HRECs (PPIX and heme in HRECs): decrease in heme | ocular toxicity (fundus images, OCT) ([11]; day 0, 7 and 14 after laser, intravitreal): no obvious signs of toxicity | decrease in lesion volume (agglutinin and GS-IB4 signal, choroidal flat mounts) ([11]; day 14, both tested doses (50 and 100 μM intravitreal)): > 50% | OCT lesion volume relative to control ([11]; day 14, final intravitreal concentrations of 50 μM as well as 100 μM): significantly reduced | leakage on fluorescein angiography (FA) ([11]; day 14, qualitative): smaller | EC50 [12]: 98 µM

CCCc1cc(=O)n2nc(CNc3ccc(C)cc3)nc2[nH]1 [5c, 5-Propyl-2-((p-tolylamino)methyl)-[1,2,4]triazolo[1,5-a]pyrimidin-7(4H)-one]
HREC tube formation (HRECs [2]): blocked tube formation of HRECs | IC50 value (range in words) (recombinant FECH [3]; [17]): high nanomolar range | HREC proliferation (antiproliferative effect) [9]: anti-proliferative

CCCc1cc(=O)n2nc(CNc3ccc(Cl)cc3)nc2[nH]1 [5f, 2-(((4-Chlorophenyl)amino)methyl)-5-propyl-[1,2,4]triazolo[1,5-a]pyrimidin-7(4H)-one]
inhibitory activity against recombinant FECH (recombinant FECH [3]): potent FECH inhibitors

CCCc1cc(=O)n2nc(CNc3ccc(F)c(Cl)c3)nc2[nH]1 [5i, 2-(((3-Chloro-4-fluorophenyl)amino)methyl)-5-propyl-[1,2,4]triazolo[1,5-a]pyrimidin-7(4H)-one]
inhibitory activity against recombinant FECH (recombinant FECH [3]): strongest inhibitory activity | HREC proliferation (antiproliferative effect) [9]: did not affect HREC proliferation

CCCc1cc(=O)n2nc(CNc3ccc(F)c(F)c3)nc2[nH]1 [5k, 2-(((3,4-Difluorophenyl)amino)methyl)-5-propyl-[1,2,4]triazolo[1,5-a]pyrimidin-7(4H)-one]
inhibitory activity against recombinant FECH (recombinant FECH [3]): strongest inhibitory activity | HREC proliferation (antiproliferative effect) [9]: did not affect HREC proliferation

N-methylprotoporphyrin [NMPP]
inhibition of HREC migration, active concentrations (HRECs [13]): single-digit micromolar concentrations | FECH activity inhibition (recombinant FECH [3]; 10 μM, positive control in the screen): completely inhibited | IC50 (recombinant FECH [3]; [17]): 0.45 µM | proliferation of iCEC2 cells [5]: antiproliferative | inhibition of HREC tube formation, active concentrations (HRECs [14]): single-digit micromolar concentrations | GI50 [15]: 30 µM | proliferation of ARPE19 cells (ARPE19 cells [16]): did not block proliferation
